pIC50: −log10 of the molar value.
Target: Serine/threonine-protein kinase mTOR (Homo sapiens) (UniProt P42345)
Assay: Inhibition of mTOR in human HeLa cells using 4E-BP1 substrate at 10 uM by ELISA
Type: cell-based

inhibition [%]	Compound
< 30	c1cnc2nc(N3CCOCC3)nc(N3CCOCC3)c2c1
< 30	C[C@H]1CCCCN1c1nc(N2CCCCC2)c2cccnc2n1
< 30	CC1CCCCN1c1nc(N2CCOCC2)c2ncccc2n1 (stereo not drawn)
< 30	CC1CCCCN1c1nc(N2CCOCC2)c2ccncc2n1 (stereo not drawn)
< 30	CC1CCCCN1c1nc(N2CCOCC2)c2ccccc2n1 (stereo not drawn)

System: T47D
Assay: Antiproliferative activity against human T47D cells after 120 hrs by SRB assay
Type: functional

GI50 [nM]	Compound
350	COc1ccc(-c2ccc3c(N4CCOCC4)nc(N4C[C@@H](C)O[C@@H](C)C4)nc3n2)cc1CO [Ku-0063794]

Target: Serine/threonine-protein kinase ATR (Homo sapiens, UniProt Q13535)
Assay: Inhibition of ATR

pIC50	Compound
< 5.00	COc1ccc(-c2ccc3c(N4CCOCC4)nc(N4C[C@@H](C)O[C@@H](C)C4)nc3n2)cc1CO [Ku-0063794]

Target: DNA-dependent protein kinase catalytic subunit (Homo sapiens, UniProt P78527)
Sequence (P78527 whole entry): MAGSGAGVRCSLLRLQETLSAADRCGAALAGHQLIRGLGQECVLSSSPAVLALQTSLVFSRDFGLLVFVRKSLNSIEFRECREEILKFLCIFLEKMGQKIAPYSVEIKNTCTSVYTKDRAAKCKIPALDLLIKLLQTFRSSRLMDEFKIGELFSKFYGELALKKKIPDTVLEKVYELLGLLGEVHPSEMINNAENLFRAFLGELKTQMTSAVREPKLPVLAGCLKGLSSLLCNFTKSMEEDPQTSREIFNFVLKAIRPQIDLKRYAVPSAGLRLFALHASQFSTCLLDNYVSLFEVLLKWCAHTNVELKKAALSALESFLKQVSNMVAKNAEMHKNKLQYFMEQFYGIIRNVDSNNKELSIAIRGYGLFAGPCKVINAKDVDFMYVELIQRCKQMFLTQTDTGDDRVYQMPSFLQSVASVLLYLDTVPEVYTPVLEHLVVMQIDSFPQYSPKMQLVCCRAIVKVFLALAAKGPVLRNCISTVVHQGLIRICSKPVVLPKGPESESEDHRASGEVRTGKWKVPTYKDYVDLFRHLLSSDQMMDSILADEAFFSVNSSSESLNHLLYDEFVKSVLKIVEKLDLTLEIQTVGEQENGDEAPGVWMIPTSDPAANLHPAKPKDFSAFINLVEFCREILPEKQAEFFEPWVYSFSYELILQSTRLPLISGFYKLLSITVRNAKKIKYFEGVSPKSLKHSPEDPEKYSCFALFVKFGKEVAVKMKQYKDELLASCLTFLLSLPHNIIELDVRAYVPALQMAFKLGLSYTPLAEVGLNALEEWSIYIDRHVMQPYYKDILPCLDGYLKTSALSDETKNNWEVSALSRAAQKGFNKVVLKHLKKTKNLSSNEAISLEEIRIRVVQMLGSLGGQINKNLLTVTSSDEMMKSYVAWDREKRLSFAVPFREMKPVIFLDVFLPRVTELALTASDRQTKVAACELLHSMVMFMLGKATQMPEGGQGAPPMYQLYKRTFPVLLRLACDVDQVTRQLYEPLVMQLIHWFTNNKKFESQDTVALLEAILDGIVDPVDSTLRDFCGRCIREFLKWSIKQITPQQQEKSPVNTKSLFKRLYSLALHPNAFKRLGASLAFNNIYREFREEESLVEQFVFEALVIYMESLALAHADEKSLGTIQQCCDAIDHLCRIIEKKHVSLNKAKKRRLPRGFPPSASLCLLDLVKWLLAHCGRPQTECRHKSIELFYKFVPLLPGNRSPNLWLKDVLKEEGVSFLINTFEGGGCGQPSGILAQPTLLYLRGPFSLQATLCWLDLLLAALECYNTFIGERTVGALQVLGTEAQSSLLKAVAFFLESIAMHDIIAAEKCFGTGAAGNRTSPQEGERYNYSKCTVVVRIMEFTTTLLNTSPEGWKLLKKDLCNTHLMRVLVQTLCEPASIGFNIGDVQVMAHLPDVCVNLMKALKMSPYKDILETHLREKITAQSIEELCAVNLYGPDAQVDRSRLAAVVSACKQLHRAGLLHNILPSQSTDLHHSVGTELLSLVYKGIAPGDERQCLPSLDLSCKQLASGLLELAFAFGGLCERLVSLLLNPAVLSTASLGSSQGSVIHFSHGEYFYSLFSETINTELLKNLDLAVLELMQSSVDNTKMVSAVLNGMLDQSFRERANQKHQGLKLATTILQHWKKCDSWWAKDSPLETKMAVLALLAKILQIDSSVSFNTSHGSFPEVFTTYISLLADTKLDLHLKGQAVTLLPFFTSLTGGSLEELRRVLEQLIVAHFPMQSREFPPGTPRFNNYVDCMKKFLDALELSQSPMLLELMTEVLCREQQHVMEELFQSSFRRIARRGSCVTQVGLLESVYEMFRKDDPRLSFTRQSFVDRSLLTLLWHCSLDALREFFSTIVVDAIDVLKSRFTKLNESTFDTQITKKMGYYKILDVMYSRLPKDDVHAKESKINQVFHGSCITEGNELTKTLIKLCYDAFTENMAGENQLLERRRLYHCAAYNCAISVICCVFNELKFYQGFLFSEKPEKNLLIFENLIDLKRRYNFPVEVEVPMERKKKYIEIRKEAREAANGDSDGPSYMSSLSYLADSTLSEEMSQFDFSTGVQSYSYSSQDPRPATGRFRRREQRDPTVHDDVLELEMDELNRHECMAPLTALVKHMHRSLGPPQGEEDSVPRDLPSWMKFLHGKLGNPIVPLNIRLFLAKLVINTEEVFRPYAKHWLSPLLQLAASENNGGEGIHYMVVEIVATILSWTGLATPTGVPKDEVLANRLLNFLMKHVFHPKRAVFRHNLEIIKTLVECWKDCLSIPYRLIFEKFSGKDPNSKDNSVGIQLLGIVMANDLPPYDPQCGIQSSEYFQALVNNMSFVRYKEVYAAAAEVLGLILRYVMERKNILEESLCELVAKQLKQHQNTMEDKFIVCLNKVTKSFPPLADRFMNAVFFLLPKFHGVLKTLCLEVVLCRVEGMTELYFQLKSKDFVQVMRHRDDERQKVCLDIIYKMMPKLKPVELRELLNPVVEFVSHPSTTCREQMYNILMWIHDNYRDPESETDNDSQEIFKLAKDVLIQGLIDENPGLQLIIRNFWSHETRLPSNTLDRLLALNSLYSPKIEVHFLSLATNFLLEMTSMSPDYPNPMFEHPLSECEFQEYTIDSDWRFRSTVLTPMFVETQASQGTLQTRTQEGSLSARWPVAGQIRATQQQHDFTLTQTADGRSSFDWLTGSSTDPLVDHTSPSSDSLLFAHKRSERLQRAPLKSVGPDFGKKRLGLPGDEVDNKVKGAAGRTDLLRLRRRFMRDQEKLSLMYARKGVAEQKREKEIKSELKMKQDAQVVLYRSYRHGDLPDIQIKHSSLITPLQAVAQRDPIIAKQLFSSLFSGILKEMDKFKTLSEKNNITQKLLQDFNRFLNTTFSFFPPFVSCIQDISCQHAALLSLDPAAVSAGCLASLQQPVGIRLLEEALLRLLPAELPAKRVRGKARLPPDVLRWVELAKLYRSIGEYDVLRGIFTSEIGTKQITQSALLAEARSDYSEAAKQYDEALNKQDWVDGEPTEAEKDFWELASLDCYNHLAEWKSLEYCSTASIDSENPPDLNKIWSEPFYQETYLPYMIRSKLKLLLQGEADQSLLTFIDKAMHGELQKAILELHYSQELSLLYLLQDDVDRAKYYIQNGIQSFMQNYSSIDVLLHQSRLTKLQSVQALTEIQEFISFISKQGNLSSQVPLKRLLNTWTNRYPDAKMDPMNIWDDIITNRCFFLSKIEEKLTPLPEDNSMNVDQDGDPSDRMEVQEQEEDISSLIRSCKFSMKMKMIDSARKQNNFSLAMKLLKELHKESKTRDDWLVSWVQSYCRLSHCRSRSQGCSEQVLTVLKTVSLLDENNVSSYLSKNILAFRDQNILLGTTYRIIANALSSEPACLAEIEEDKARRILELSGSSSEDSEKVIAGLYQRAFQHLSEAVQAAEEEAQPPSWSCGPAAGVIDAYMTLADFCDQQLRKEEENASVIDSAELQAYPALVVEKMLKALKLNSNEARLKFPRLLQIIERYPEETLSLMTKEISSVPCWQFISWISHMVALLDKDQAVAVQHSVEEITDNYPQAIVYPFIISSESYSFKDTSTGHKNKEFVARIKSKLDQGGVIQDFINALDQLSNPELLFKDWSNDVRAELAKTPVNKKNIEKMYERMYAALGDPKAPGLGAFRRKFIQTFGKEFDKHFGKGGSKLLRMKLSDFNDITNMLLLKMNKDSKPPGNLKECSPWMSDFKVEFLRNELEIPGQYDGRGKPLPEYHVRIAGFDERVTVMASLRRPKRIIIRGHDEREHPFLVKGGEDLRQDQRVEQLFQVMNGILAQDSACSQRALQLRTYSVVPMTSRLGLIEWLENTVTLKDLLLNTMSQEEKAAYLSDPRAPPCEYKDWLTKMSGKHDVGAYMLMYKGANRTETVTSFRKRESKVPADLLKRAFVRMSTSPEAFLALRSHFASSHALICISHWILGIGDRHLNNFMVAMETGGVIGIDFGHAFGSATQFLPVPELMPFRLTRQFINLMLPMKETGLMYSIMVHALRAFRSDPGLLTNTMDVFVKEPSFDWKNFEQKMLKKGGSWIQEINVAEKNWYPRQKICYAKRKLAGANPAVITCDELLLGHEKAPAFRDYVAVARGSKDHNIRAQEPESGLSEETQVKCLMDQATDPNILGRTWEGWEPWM
Assay: Inhibition of DNA-PK

pIC50	Compound
< 5.00	COc1ccc(-c2ccc3c(N4CCOCC4)nc(N4C[C@@H](C)O[C@@H](C)C4)nc3n2)cc1CO [Ku-0063794]

System: not listed separately
Assay: Inhibition of mTOR in human HeLa cells using 4E-BP1 substrate by ELISA
Type: cell-based
Summary of the method: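 Full-length mTOR immunoprecipitated from HeLa cytoplasmic extract; recombinant 4E-BP1 protein as substrate; ATP at 50 µM; phosphorylated product detected by ELISA. Values are the mean of at least 3 determinations, with variability around the mean <50%.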

pIC50	Compound
6.66	C[C@@H]1CN(c2nc(N3CCOCC3)c3ccc(-c4ccncc4)nc3n2)C[C@H](C)O1
7.28	C[C@@H]1CN(c2nc(N3CCOCC3)c3ccc(-c4cccc(O)c4)nc3n2)C[C@H](C)O1
5.74	C[C@H]1COCCN1c1nc(N2CCOCC2)c2cccnc2n1
7.43	C[C@@H]1CN(c2nc(N3CCOCC3)c3ccc(-c4ccc(O)c(CO)c4)nc3n2)C[C@H](C)O1
6.92	C[C@@H]1CN(c2nc(N3CCOCC3)c3ccc(Nc4ccccc4)nc3n2)C[C@H](C)O1
7.80	COc1ccc(-c2ccc3c(N4CCOCC4)nc(N4C[C@@H](C)O[C@@H](C)C4)nc3n2)cc1CO [Ku-0063794]
7.06	C[C@@H]1CN(c2nc(N3CCOCC3)c3ccc(Nc4ccncc4)nc3n2)C[C@H](C)O1
6.00	CC1CCCCN1c1nc(N2CCOCC2)c2cccnc2n1 (racemic)
7.41	C[C@@H]1CN(c2nc(N3CCOCC3)c3ccc(-c4ccc(O)cc4)nc3n2)C[C@H](C)O1
7.03	C[C@@H]1CN(c2nc(N3CCOCC3)c3ccc(-c4cccc(CO)c4)nc3n2)C[C@H](C)O1
5.89	C[C@@H]1CN(c2nc(N3CCOCC3)c3cccnc3n2)C[C@H](C)O1
5.92	C[C@@H]1CCCCN1c1nc(N2CCOCC2)c2cccnc2n1
7.35	COc1ccc(-c2ccc3c(N4CCOCC4)nc(N4C[C@@H](C)O[C@@H](C)C4)nc3n2)cc1
6.31	COc1cccc(-c2ccc3c(N4CCOCC4)nc(N4C[C@@H](C)O[C@@H](C)C4)nc3n2)c1
5.52	CC1CCCN(c2nc(N3CCOCC3)c3cccnc3n2)C1 (stereo not drawn)
7.48	C[C@@H]1CN(c2nc(N3CCOCC3)c3ccc(-c4ccsc4)nc3n2)C[C@H](C)O1
7.21	C[C@@H]1CN(c2nc(N3CCOCC3)c3ccc(-c4ccccc4)nc3n2)C[C@H](C)O1
6.92	C[C@@H]1CN(c2nc(N3CCOCC3)c3ccc(-c4ccoc4)nc3n2)C[C@H](C)O1
5.32	C[C@H]1CCCCN1c1nc(N2CCCOCC2)c2cccnc2n1
6.16	C[C@H]1CCCCN1c1nc(N2CCOCC2)c2cccnc2n1
